Measurements reported in ChEMBL document CHEMBL4138318, “Discovery of 5-Cyano-6-phenylpyrimidin Derivatives Containing an Acylurea Moiety as Orally Bioavailable Reversal Agents against P-Glycoprotein-Mediated Mutidrug Resistance” (J Med Chem, 2018).
Activity calls are given as the source filed them. The rule behind the calls is not given here.

Columns and labels:
[1] = target: T1, ATP-dependent translocase ABCB1 (Homo sapiens, UniProt P08183); assay: Inhibition of ABCB1 in human SW620/AD300 cells assessed as potentiation of paclitaxel-induced cytotoxicity after 72 hrs by MTT assay; type: cell-based
T1 sequence (P08183 whole entry): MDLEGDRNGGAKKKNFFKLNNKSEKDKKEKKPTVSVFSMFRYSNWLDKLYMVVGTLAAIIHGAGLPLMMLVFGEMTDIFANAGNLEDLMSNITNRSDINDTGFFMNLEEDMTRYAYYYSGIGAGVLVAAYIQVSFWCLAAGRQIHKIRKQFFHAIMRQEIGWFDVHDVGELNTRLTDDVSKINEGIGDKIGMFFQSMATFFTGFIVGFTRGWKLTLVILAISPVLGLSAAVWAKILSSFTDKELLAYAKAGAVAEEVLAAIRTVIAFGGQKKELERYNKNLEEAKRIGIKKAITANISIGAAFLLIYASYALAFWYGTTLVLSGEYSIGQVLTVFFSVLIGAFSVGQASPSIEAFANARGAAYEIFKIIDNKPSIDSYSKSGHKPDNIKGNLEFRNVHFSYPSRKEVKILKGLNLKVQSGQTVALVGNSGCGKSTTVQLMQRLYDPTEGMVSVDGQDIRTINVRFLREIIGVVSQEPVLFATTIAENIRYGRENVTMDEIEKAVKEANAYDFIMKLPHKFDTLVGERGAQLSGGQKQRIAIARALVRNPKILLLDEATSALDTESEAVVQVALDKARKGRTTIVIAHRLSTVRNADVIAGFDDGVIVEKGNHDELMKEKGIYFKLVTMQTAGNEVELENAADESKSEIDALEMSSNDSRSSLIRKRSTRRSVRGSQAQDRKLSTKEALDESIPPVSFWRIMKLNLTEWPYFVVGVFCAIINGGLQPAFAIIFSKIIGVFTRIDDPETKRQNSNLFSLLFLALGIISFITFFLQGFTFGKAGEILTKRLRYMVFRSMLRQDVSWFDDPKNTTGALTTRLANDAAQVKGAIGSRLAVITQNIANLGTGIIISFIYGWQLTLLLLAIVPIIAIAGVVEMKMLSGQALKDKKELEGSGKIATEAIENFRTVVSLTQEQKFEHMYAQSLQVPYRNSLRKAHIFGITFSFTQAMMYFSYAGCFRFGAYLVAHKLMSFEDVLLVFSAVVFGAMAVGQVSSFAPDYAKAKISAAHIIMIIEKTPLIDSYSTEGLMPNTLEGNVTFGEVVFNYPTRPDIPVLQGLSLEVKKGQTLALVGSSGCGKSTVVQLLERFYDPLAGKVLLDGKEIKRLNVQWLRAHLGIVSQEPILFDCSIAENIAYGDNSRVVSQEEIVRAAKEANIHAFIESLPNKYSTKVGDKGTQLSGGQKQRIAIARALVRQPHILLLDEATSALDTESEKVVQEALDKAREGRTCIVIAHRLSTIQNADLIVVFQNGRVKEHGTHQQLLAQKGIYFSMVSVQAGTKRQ
Method in brief: (§1)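 SW620/AD300 cells (~5×10^3/well) treated with graded paclitaxel with or without modulator (2 µM, or 0.5-2 µM in dose series; 0.1% DMSO solvent control) for 72 h; MTT (5 mg/mL stock) added 4 h, absorbance 490 nm. IC50 as mean ± SD of three independent runs; reversal fold = paclitaxel IC50 without/with modulator.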

[2] = target: T1, ATP-dependent translocase ABCB1; assay: Inhibition of ABCB1 in human SW620/AD300 cells assessed as potentiation of paclitaxel-induced cytotoxicity by measuring fold reduction in paclitaxel IC50 at 2 uM after 72 hrs by MTT assay relative to paclitaxel alone; type: cell-based; method in brief: as §1
[3] = Cytotoxicity against human SW620 cells assessed as survival at 2 uM after 72 hrs by MTT assay relative to control; type: cell-based, SW-620; conditions: read-out: Survival
[4] = Cytotoxicity against human SW620/AD300 cells assessed as survival at 2 uM after 72 hrs by MTT assay relative to control; type: cell-based; conditions: read-out: Survival
[5] = target: T1, ATP-dependent translocase ABCB1; assay: Inhibition of ABCB1 in human SW620/AD300 cells assessed as potentiation of paclitaxel-induced cytotoxicity by measuring fold reduction in paclitaxel IC50 at 0.5 uM after 72 hrs by MTT assay; type: cell-based; method in brief: as §1
[6] = target: T1, ATP-dependent translocase ABCB1; assay: Inhibition of ABCB1 in human SW620/AD300 cells assessed as potentiation of paclitaxel-induced cytotoxicity by measuring fold reduction in paclitaxel IC50 at 1 uM after 72 hrs by MTT assay; type: cell-based; method in brief: as §1
SW620/AD300 = assay: Effect on subcellular localization of ABCB1 in human SW620/AD300 cells at 2 uM after 48 hrs by Hoechst 33258 staining-based immunofluorescence assay; type: functional, cell-based
Method in brief: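 About 1×10^4 cells on coverslips incubated with compound 48 h, fixed in 4% paraformaldehyde ≥20 min, blocked 2 h in PBS with 5% BSA, anti-ABCB1 primary overnight at 4℃, Alexa Fluor 488 anti-goat secondary 2 h, nuclei stained with Hoechst 33258 20 min; imaged by laser scanning confocal microscopy.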

[7] = target: T1, ATP-dependent translocase ABCB1; assay: Inhibition of ABCB1 in human SW620/AD300 cells assessed as decrease in rhodamine 123 efflux up to 4 uM preincubated for 4 hrs followed by 30 mins incubation in Rho-123 containing medium and subsequent incubation in Rho-123 free medium up to 120 mins by flow cytometry; type: cell-based
Method in brief: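 Cells loaded with rhodamine 123 as in the accumulation assay (4 h compound pre-exposure, 1 µg/mL dye 30 min, 37℃), then kept in dye-free medium with or without reversal agent for 30, 60, 90 or 120 min at 37℃; intracellular fluorescence read by flow cytometry at 488/530 nm. Three independent experiments.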

Cytochrome P450 3A4 = Cytochrome P450 3A4 (Homo sapiens, UniProt P08684); assay: Inhibition of recombinant human CYP3A4 up to 32 uM in presence of NADPH generating system by fluorescence assay; type: ADME; conditions: recombinant enzyme
Sequence of Cytochrome P450 3A4 (P08684 whole entry): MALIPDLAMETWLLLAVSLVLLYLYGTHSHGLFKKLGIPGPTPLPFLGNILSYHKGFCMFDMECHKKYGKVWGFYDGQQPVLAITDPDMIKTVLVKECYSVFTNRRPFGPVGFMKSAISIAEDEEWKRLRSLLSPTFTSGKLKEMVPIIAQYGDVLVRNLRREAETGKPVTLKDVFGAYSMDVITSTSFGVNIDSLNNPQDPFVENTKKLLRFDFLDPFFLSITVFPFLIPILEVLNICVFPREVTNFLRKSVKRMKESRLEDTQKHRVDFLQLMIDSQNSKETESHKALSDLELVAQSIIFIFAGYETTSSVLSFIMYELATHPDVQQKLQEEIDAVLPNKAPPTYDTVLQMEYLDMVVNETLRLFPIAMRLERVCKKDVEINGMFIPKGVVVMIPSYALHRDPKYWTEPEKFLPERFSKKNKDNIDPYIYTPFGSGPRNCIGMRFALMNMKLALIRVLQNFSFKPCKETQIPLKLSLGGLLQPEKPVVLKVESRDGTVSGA

| SMILES | inhibition (INH) [1] | fold change (FC) [2] | viability at 72 h, 2 µM [3] [%] | viability at 72 h, 2 µM [4] [%] | fold change (FC) [5] | fold change (FC) [6] | Activity (SW620/AD300) | inhibition (INH) [7] | inhibition (INH) (Cytochrome P450 3A4) |
| --- | --- | --- | --- | --- | --- | --- | --- | --- | --- |
| COc1ccc(CCN(C)CCCC(C#N)(c2ccc(OC)c(OC)c2)C(C)C)cc1OC (stereo unspecified) | Dose-dependent effect |  |  |  |  |  |  |  |  |
| COc1cc(-c2nc(SCC(=O)NC(=O)Nc3ccccn3)nc(Nc3ccc(Br)cc3)c2C#N)cc(OC)c1OC | Dose-dependent effect | 190.27 | > 90 | > 90 | 8.019 | 32.2 | inactive | Active | Not Active |
| COc1cc(-c2nc(SCC(=O)NC(=O)Nc3ccccc3)nc(Nc3cccc(Cl)c3)c2C#N)cc(OC)c1OC | Dose-dependent effect | 261.63 | > 90 | > 90 | 37.04 | 26.33 | inactive | Active | Not Active |
| Cc1ccc(Nc2nc(SCc3cn(CC(=O)NC(=O)Nc4ccccn4)nn3)nc(-c3ccc(Br)cc3)c2C#N)cc1 |  | 1.41 | > 90 | > 90 |  |  |  |  |  |
| CC(C)c1ccc(-c2nc(SCc3cn(CC(=O)NC(=O)Nc4ccccn4)nn3)nc(Nc3cccc(Cl)c3)c2C#N)cc1 |  | 2.71 | > 90 | > 90 |  |  |  |  |  |
| N#Cc1c(Nc2ccccc2Cl)nc(SCC(=O)NC(=O)Nc2ccccn2)nc1-c1ccc(F)c(F)c1 |  | 14.24 | > 90 | > 90 |  |  |  |  |  |
| Cc1ccccc1Nc1nc(SCc2cn(CC(=O)NC(=O)Nc3ccccn3)nn2)nc(-c2ccc(C(C)C)cc2)c1C#N |  | 4.69 | > 90 | > 90 |  |  |  |  |  |
| Cc1ccc(Nc2nc(SCC(=O)NC(=O)Nc3ccccn3)nc(-c3ccccc3)c2C#N)cc1 |  | 1.67 | > 90 | > 90 |  |  |  |  |  |
| COc1cc(-c2nc(SCC(=O)NC(=O)Nc3ccccn3)nc(Nc3ccc(Cl)cc3)c2C#N)cc(OC)c1OC |  | 12.61 | > 90 | > 90 |  |  |  |  |  |
| CC(C)c1ccc(-c2nc(SCc3cn(CC(=O)NC(=O)Nc4ccccn4)nn3)nc(Nc3ccccc3F)c2C#N)cc1 |  | 2.74 | > 90 | > 90 |  |  |  |  |  |
| COc1ccc(Nc2nc(SCc3cn(CC(=O)NC(=O)Nc4ccccn4)nn3)nc(-c3ccc(C)cc3)c2C#N)cc1 |  | 1.18 | > 90 | > 90 |  |  |  |  |  |
| Cc1ccc(-c2nc(SCc3cn(CC(=O)NC(=O)Nc4ccccn4)nn3)nc(Nc3ccc(C(C)C)cc3)c2C#N)cc1 |  | 1.18 | > 90 | > 90 |  |  |  |  |  |
